According to ChEMBL document CHEMBL4038305, “Benzoxaborole Antimalarial Agents. Part 5. Lead Optimization of Novel Amide Pyrazinyloxy Benzoxaboroles and Identification of a Preclinical Candidate” (J Med Chem, 2017):
pIC50: −log10 of the molar value.

Columns and labels:
Lymphocyte [1] = experiment: Genotoxicity in human lymphocytes at 0.5 to 355 ug/mL after 3 to 28 hrs in absence of rat liver S9 fraction by micronucleus assay; type: toxicity, cell-based
[2] = Tmax in Beagle dog plasma at 5 mg/kg, po via gavage by HPLC/MS analysis; type: ADME, organism-based, Canis lupus familiaris
[3] = Clearance in Beagle dog at 5 mg/kg, iv by HPLC/MS analysis; type: ADME, organism-based, Canis lupus familiaris; settings: in vivo
Outline: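 Female CD-1 mice, male SD rats and beagle dogs received 5 mg/kg either iv or by oral gavage. Vehicle was PEG 300/propylene glycol/water (55/25/20, pH 6). Blood was sampled and drug measured by HPLC-MS/MS.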

[4] = AUC (0 to infinity) in Beagle dog at 5 mg/kg, iv by HPLC/MS analysis; type: ADME, organism-based, Canis lupus familiaris; design: dose 5 mg/kg, time infinity, route intravenous; settings: in vivo
[5] = Terminal half life in Beagle dog at 5 mg/kg, iv by HPLC/MS analysis; type: ADME, organism-based, Canis lupus familiaris; settings: in vivo, read-out: beta t1/2 (converted)
Outline: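 Female CD-1 mice, male SD rats or beagle dogs given 5 mg/kg by iv injection or oral gavage. Formulation was PEG300/propylene glycol/water 55/25/20, pH 6. Blood samples analysed by HPLC–MS/MS; parameters include AUC0-inf extrapolated to infinity and terminal half-life.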

Plasmodium berghei [6] = experiment: Antimalarial activity against Plasmodium berghei infected in Swiss Webster mouse assessed as mouse survival rate at 3.7 mg/kg administered once daily via oral gavage for 4 consecutive days beginning 1 hr after infection measured on day 8 post infection relative to control; type: functional
Outline: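 P. berghei-infected erythrocytes taken from a previously infected mouse were injected intraperitoneally. Oral dosing, once daily for 4 consecutive days, began 1 h after infection, in polyethylene glycol 300/propylene glycol/water (55/25/20 by weight). Chloroquine at 30 mg/kg was the positive control, with a vehicle-only group. Percent survival was recorded daily from day 4 to day 20.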

Plasmodium falciparum = experiment: Antimalarial activity against Plasmodium falciparum T9/94 infected in human erythrocytes assessed as reduction in [3H]-hypoxanthine incorporation preincubated for 24 hrs followed by [3H]-hypoxanthine addition measured after 24 hrs by scintillation counting method; type: functional, cell-based
Salmonella typhimurium [7] = experiment: Genotoxicity in Salmonella typhimurium TA98 assessed as number of revertants per plate at 5 ug/plate in absence of rat liver S9 fraction by Ames test (reference value: 14 +/- 6); type: toxicity; settings: salmonella enterica subsp. enterica serovar typhimurium
Salmonella typhimurium [8] = experiment: Genotoxicity in Salmonella typhimurium TA98 assessed as number of revertants per plate at 150 ug/plate in absence of rat liver S9 fraction by Ames test (reference value: 14 +/- 6); type: toxicity; settings: salmonella enterica subsp. enterica serovar typhimurium
Salmonella typhimurium [9] = experiment: Genotoxicity in Salmonella typhimurium TA100 assessed as number of revertants per plate at 5 ug/plate in absence of rat liver S9 fraction by Ames test (reference value: 154 +/- 9); type: toxicity; settings: salmonella enterica subsp. enterica serovar typhimurium
Salmonella typhimurium [10] = experiment: Genotoxicity in Salmonella typhimurium TA98 assessed as number of revertants per plate at 1.5 ug/plate in presence of rat liver S9 fraction by Ames test (reference value: 19 +/- 8); type: toxicity; settings: salmonella enterica subsp. enterica serovar typhimurium
Salmonella typhimurium [11] = experiment: Genotoxicity in Salmonella typhimurium TA98 assessed as number of revertants per plate at 50 ug/plate in presence of rat liver S9 fraction by Ames test (reference value: 19 +/- 8); type: toxicity; settings: salmonella enterica subsp. enterica serovar typhimurium
Salmonella typhimurium [12] = experiment: Genotoxicity in Salmonella typhimurium TA98 assessed as number of revertants per plate at 500 ug/plate in presence of rat liver S9 fraction by Ames test (reference value: 19 +/- 8); type: toxicity; settings: salmonella enterica subsp. enterica serovar typhimurium
Salmonella typhimurium [13] = experiment: Genotoxicity in Salmonella typhimurium TA98 assessed as number of revertants per plate at 5000 ug/plate in presence of rat liver S9 fraction by Ames test (reference value: 19 +/- 8); type: toxicity; settings: salmonella enterica subsp. enterica serovar typhimurium
Salmonella typhimurium [14] = experiment: Genotoxicity in Salmonella typhimurium TA100 assessed as number of revertants per plate at 150 ug/plate in absence of rat liver S9 fraction by Ames test (reference value: 154 +/- 9); type: toxicity; settings: salmonella enterica subsp. enterica serovar typhimurium
Salmonella typhimurium [15] = experiment: Genotoxicity in Salmonella typhimurium TA1535 assessed as number of revertants per plate at 1.5 ug/plate in absence of rat liver S9 fraction by Ames test (reference value: 10 +/- 3); type: toxicity; settings: salmonella enterica subsp. enterica serovar typhimurium
Salmonella typhimurium [16] = experiment: Genotoxicity in Salmonella typhimurium TA1535 assessed as number of revertants per plate at 500 ug/plate in presence of rat liver S9 fraction by Ames test (reference value: 10); type: toxicity; settings: salmonella enterica subsp. enterica serovar typhimurium
Salmonella typhimurium [17] = experiment: Genotoxicity in Salmonella typhimurium TA1537 assessed as number of revertants per plate at 1500 ug/plate in absence of rat liver S9 fraction by Ames test (reference value: 19 +/- 9); type: toxicity; settings: salmonella enterica subsp. enterica serovar typhimurium
Salmonella typhimurium [18] = experiment: Genotoxicity in Salmonella typhimurium TA1537 assessed as number of revertants per plate at 5000 ug/plate in absence of rat liver S9 fraction by Ames test (reference value: 19 +/- 9); type: toxicity; settings: salmonella enterica subsp. enterica serovar typhimurium
Salmonella typhimurium [19] = experiment: Genotoxicity in Salmonella typhimurium TA1537 assessed as number of revertants per plate at 50 ug/plate in presence of rat liver S9 fraction by Ames test (reference value: 11 +/- 4); type: toxicity; settings: salmonella enterica subsp. enterica serovar typhimurium
Salmonella typhimurium [20] = experiment: Genotoxicity in Salmonella typhimurium TA1537 assessed as number of revertants per plate at 500 ug/plate in presence of rat liver S9 fraction by Ames test (reference value: 11 +/- 4); type: toxicity; settings: salmonella enterica subsp. enterica serovar typhimurium
Escherichia coli [21] = experiment: Genotoxicity in Escherichia coli WP2uvrA assessed as number of revertants per plate at 50 ug/plate in absence of rat liver S9 fraction by Ames test (reference value: 45 +/- 9); type: toxicity
Escherichia coli [22] = experiment: Genotoxicity in Escherichia coli WP2uvrA assessed as number of revertants per plate at 150 ug/plate in absence of rat liver S9 fraction by Ames test (reference value: 45 +/- 9); type: toxicity
Lymphocyte [23] = experiment: Genotoxicity in human lymphocytes assessed as replication index at 355.15 ug/mL after 3 hrs in absence of rat liver S9 fraction by micronucleus assay relative to control; type: toxicity, cell-based
Outline: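 Human lymphocytes exposed for 3 h with or without rat liver S9, or 28 h without S9, with 1% DMSO as vehicle control. Replication index = (binucleated + 2 × multinucleated cells)/total cells. Cytotoxicity (%) = 100 − (RI treated/RI vehicle) × 100.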

Lymphocyte [24] = experiment: Genotoxicity in human lymphocytes assessed as increase in frequency of micronucleated cells at 160 ug/mL after 3 hrs in absence of rat liver S9 fraction by micronucleus assay (reference value: 0.99%); type: toxicity, cell-based
Lymphocyte [25] = experiment: Genotoxicity in human lymphocytes assessed as increase in frequency of micronucleated cells at 355.15 ug/mL after 28 hrs in absence of rat liver S9 fraction by micronucleus assay (reference value: 0.74%); type: toxicity, cell-based
Plasmodium berghei [26] = experiment: Antimalarial activity against Plasmodium berghei infected in Swiss Webster mouse assessed as mouse survival rate at 0.3 mg/kg administered once daily via oral gavage for 4 consecutive days beginning 1 hr after infection measured on day 7 post infection relative to control; type: functional
Outline: (§1)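 Mice given an intraperitoneal injection of P. berghei-infected erythrocytes taken from a previously infected animal. Oral dosing once daily for 4 consecutive days, starting 1 h after infection. Vehicle: polyethylene glycol 300/propylene glycol/water (weight ratio 55/25/20). Percent survival recorded daily from day 4 to day 20. Chloroquine 30 mg/kg and vehicle-only groups served as controls.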

Plasmodium berghei [27] = experiment: Antimalarial activity against Plasmodium berghei infected in Swiss Webster mouse assessed as mouse survival rate at 1 mg/kg administered once daily via oral gavage for 4 consecutive days beginning 1 hr after infection measured on day 8 post infection relative to control; type: functional; outline: as §1

Q: For `Cc1c(Oc2cnc(C(=O)NCCO)cn2)ccc2c1B(O)OC2`, which Activity (Lymphocyte [1]) is on record?
A: Non-Toxic

Q: With `Cc1c(Oc2cnc(C(=O)N3CC(C)(O)C3)cn2)ccc2c1B(O)OC2` as the compound, how does the Tmax [2] read?
A: 1.2 h

Q: And the clearance [3]?
A: 0.505 mL/min/kg

Q: And the AUC(0-inf) [4]?
A: 168 µg·h/mL

Q: And the half-life [5]?
A: 6.9 h

Q: What about the survival at 3.7 mg/kg (Plasmodium berghei [6]) of the same compound?
A: 0%

Q: What about the pIC50 (Plasmodium falciparum) of the same compound?
A: 7.27

Q: What about the Activity (Salmonella typhimurium [7]) of the same compound?
A: 12

Q: And the Activity (Salmonella typhimurium [8])?
A: 13

Q: And the Activity (Salmonella typhimurium [9])?
A: 152

Q: What about the Activity (Salmonella typhimurium [10]) of the same compound?
A: 20

Q: What about the Activity (Salmonella typhimurium [11]) of the same compound?
A: 17

Q: And the Activity (Salmonella typhimurium [12])?
A: 18

Q: And the Activity (Salmonella typhimurium [13])?
A: 18

Q: What about the Activity (Salmonella typhimurium [14]) of the same compound?
A: 148

Q: What about the Activity (Salmonella typhimurium [15]) of the same compound?
A: 12

Q: And the Activity (Salmonella typhimurium [16])?
A: 6

Q: And the Activity (Salmonella typhimurium [17])?
A: 10

Q: What about the Activity (Salmonella typhimurium [18]) of the same compound?
A: 10

Q: And the Activity (Salmonella typhimurium [19])?
A: 9

Q: What about the Activity (Salmonella typhimurium [20]) of the same compound?
A: 17

Q: And the Activity (Escherichia coli [21])?
A: 35

Q: What about the Activity (Escherichia coli [22]) of the same compound?
A: 56

Q: What about the Activity (Lymphocyte [23]) of the same compound?
A: 7%

Q: And the Activity (Lymphocyte [24])?
A: 1.18%

Q: What about the Activity (Lymphocyte [25]) of the same compound?
A: 0.95%

Q: With `Cc1c(Oc2cnc(C(=O)NC(C)CO)cn2)ccc2c1B(O)OC2` (stereo not drawn) as the compound, how does the survival at 0.3 mg/kg (Plasmodium berghei [26]) read?
A: 20%

Q: And the survival at 1 mg/kg (Plasmodium berghei [27])?
A: 0%
